The subject of experiment [1] is Dengue virus. In words: Inhibition of Dengue virus NS2B-NS3 protease using Abz-NleKRRS-3-(NO2)Y as substrate at 50 uM preincubated for 15 mins measured every sec for 15 mins by fluorimetric analysis.
Experiment [2] addresses Prothrombin (Bos taurus) (UniProt P00735). Nature of the experiment: Inhibition of bovine plasma thrombin using Boc-Val-Pro-Arg-AMC as substrate at 25 uM preincubated for 15 mins measured after 10 mins by fluorimetric assay. Put shortly:
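Purchased bovine plasma thrombin at 10 nM final, preincubated 15 min with 25 μM inhibitor; reaction started with 50 μM substrate. Buffer 50 mM Tris-HCl pH 7.5, 150 mM NaCl, 0.05% Tween 20. Triplicate, averaged.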

In experiment [3] the test system is Escherichia coli. Nature of the experiment: Inhibition of Escherichia coli MurA using PEP as substrate assessed as inorganic phosphate release at 25 uM preincubated for 10 mins measured after 60 mins […].
Experiment [4] has as its system Escherichia coli. Nature of the experiment: Inhibition of Escherichia coli MetAP at 10 uM after 15 mins by fluorescence analysis.

Activity calls are given as the source filed them.

In the case of `O=C1NC(=S)N/C1=C\c1ccc2ccccc2c1`, the inhibition (usually the percentage by which the read-out fell short of the control) in experiment [1] worked out at 46%; in experiment [2], 27%; in experiment [3], 32%; in experiment [4], 15%.

Consider `CC(=O)N1C(=S)NC(=O)[C@@H]1CCC(N)=O`, for which the inhibition result in experiment [1], in experiment [2] and in experiment [3] was “inactive” throughout. Further, the inhibition in experiment [4] worked out at 13%.

In the case of `CC(=O)N1C(=S)NC(=O)[C@@H]1Cc1ccccc1`, the inhibition entry in experiment [1] and in experiment [2] was “inactive” in each case. Also, the inhibition in experiment [3] was determined as 19%; in experiment [4], 12%.

As to `O=C1NC(=S)S/C1=C\c1ccc(O)cc1`, the inhibition amounted to 47% in experiment [1], 34% in experiment [2] and 24% in experiment [3]. Also, the inhibition result in experiment [4] was “inactive”.

With `COc1cc(/C=C2\NC(=S)NC2=O)ccc1O`, the inhibition in experiment [1] turned out to be 38%; in experiment [2], 23%; in experiment [3] it was 72%; in experiment [4], 26%.

For `CN(C)c1ccc(/C=C2\NC(=O)NC2=O)cc1`, the inhibition in experiment [1] was 29%; in experiment [2], 16%. For the same compound, the inhibition result in experiment [3] and in experiment [4] was “inactive” in each case.

As for `COc1ccc(/C=C2\NC(=O)NC2=O)cc1OC`, the inhibition in experiment [1] amounted to 18%. Further, the inhibition result in experiment [2], in experiment [3] and in experiment [4] was “inactive” each time.

Regarding `CC(=O)N1C(=S)NC(=O)[C@@H]1CC(C)C`, the inhibition result in experiment [1], in experiment [2] and in experiment [3] was “inactive” in each case. Further, the inhibition in experiment [4] came to 13%.

With `Cc1ccc(/C=C2\SC(O)=NC2=O)cc1`, the inhibition in experiment [1] amounted to 17%; in experiment [2], 18%. The inhibition entry in experiment [3] and in experiment [4] was “inactive” in each case.

`COc1cccc(/C=C2\NC(=S)NC2=O)c1`: the inhibition in experiment [1] amounted to 28%; in experiment [2], 15%; in experiment [3], 10%; in experiment [4], 18%.

Compound `NCCCC[C@@H]1NC(=S)NC1=O` yielded an inhibition in experiment [1] of 11%. Moreover, the inhibition result in experiment [2], in experiment [3] and in experiment [4] was “inactive” each time.

With `O=C1CSC(=O)N1`, in experiment [1], the inhibition amounted to 13%. The inhibition entry in experiment [2], in experiment [3] and in experiment [4] was “inactive” each time.

Turning to `O=C1NC(=S)S/C1=C\c1ccc(Cl)cc1Cl`, the figures for the inhibition in experiment [1], in experiment [2] and in experiment [3] were 46%, 23% and 15%, respectively. The inhibition entry in experiment [4] is “inactive”.

As to `C/C(=C1/SC(=S)NC1=O)c1ccc2ccccc2c1`, the values for the inhibition in experiment [1] and in experiment [2] were 42% and 23%, respectively. Also, the inhibition entry in experiment [3] and in experiment [4] was “inactive” each time.

In the case of `CN(C)c1ccc(/C=C2\SC(=S)NC2=O)cc1`, the inhibition turned out to be 36% in experiment [1], 21% in experiment [2] and 15% in experiment [3]. Moreover, the inhibition entry in experiment [4] is “inactive”.

Turning to `COc1ccc(/C=C2\SC(=S)NC2=O)cc1OC`, the results for the inhibition in experiment [1] and in experiment [2] were 50% and 29%, respectively. The inhibition result in experiment [3] and in experiment [4] was “inactive” in each case.

For the compound `O=C1NC(=S)N[C@@H]1Cc1ccccc1`, the values for the inhibition in experiment [1], in experiment [2] and in experiment [3] were 14%, 12% and 11%, respectively. The inhibition result in experiment [4] is “inactive”.

On to `O=C1NC(=O)/C(=C/c2ccc(O)cc2)S1`, for which the values for the inhibition in experiment [1] and in experiment [2] were 32% and 34%, respectively. In addition, the inhibition result in experiment [3] and in experiment [4] was “inactive” in each case.

In the case of `CCC/C=C/C1NC(=S)NC1=O` (centres undefined), the inhibition result in experiment [1] is “inactive”. Also, the inhibition in experiment [2] is 14%; in experiment [3], 77%; in experiment [4], 19%.

As for `O=C1NC(=O)/C(=C/c2sccc2Br)S1`, the inhibition entry in experiment [1] and in experiment [4] was “inactive” throughout. The inhibition was 18% in experiment [2] and 44% in experiment [3].

For the compound `C/C(=C1/NC(=S)NC1=O)c1ccccc1`, the inhibition entry in experiment [1] was “inactive”. Also, the inhibition in experiment [2] came to 21%; in experiment [3], 24%; in experiment [4], 14%.

For `O=C1NC(=S)N/C1=C\c1cc(Br)cs1`, the inhibition is 42% in experiment [1], 15% in experiment [2], 57% in experiment [3] and 11% in experiment [4].

For `CC(=O)n1cc(/C=C2\NC(=S)NC2=O)c2ccccc21`, the inhibition in experiment [1] was 43%; in experiment [2], 11%; in experiment [3], 13%; in experiment [4], 15%.

With `O=C1CNC(=S)N1`, the inhibition entry in experiment [1], in experiment [2], in experiment [3] and in experiment [4] was “inactive” each time.

Turning to `O=C1NC(=O)/C(=C/c2ccc(Br)s2)N1`, the inhibition in experiment [1] and in experiment [2] was 22% each time. Further, the inhibition result in experiment [3] and in experiment [4] was “inactive” each time.

With `O=C1NC(=O)/C(=C/c2ccc([N+](=O)[O-])cc2)S1`, the inhibition entry in experiment [1], in experiment [2] and in experiment [3] was “inactive” in each case. Moreover, the inhibition in experiment [4] was found to be 13%.

With `O=C1NC(=S)S/C1=C\c1cnc[nH]1`, the inhibition in experiment [1] was determined as 53%; in experiment [2], 31%; in experiment [3] it was 18%; in experiment [4], 18%.

Turning to `O=C1NC(=O)/C(=C/c2ccco2)N1`, the figures for the inhibition in experiment [1], in experiment [2] and in experiment [3] were 25%, 23% and 10%, respectively. In experiment [4], the inhibition result is “inactive”.

As to `O=C1NC(=S)S/C1=C\c1cccc(O)c1`, the inhibition in experiment [1] was 29%; in experiment [2] it was 15%; in experiment [3], 58%; in experiment [4] it was 12%.

As to `O=C1NC(=S)N/C1=C\c1ccc(Cl)cc1Cl`, the inhibition is 41% in experiment [1], 20% in experiment [2], 22% in experiment [3] and 15% in experiment [4].

Consider `CCCCC/C=C1\NC(=S)NC1=O`, for which the inhibition worked out at 18% in experiment [1], 16% in experiment [2], 17% in experiment [3] and 27% in experiment [4].

With `O=C1NC(=S)SC1Cc1ccccc1` (centres undefined), the inhibition entry in experiment [1], in experiment [2] and in experiment [4] was “inactive” each time. In addition, the inhibition in experiment [3] turned out to be 11%.

`COc1cc(/C=C2\SC(=O)NC2=O)ccc1O`: the inhibition in experiment [1] amounted to 19%; in experiment [2] it was 27%; in experiment [3] it was 100%. In addition, the inhibition entry in experiment [4] is “inactive”.

On to `Cc1ccc(/C=C2\SC(=S)NC2=O)cc1`, for which the inhibition in experiment [2] was 23%.

On to `O=C1NC(=S)S/C1=C\c1ccccn1`, for which the inhibition result in experiment [2] is “inactive”.
